Reference: ChEMBL document CHEMBL1138683 (J Med Chem, 2004)

Legend:
[1] = tested on: Mus musculus; assay: Anti convulsant activity administered intra peritoneally to mouse at maximal electroshock test at 0.5 h after the drug administered with dose of 300 mg/kg; 0/1= No of animals protected /No of animals tested; type: functional
[2] = Anti convulsant activity administered intra peritoneally to mouse for toxicity at 4 hr with dose of 100 mg/kg; 1/4= No of animals exhibiting toxicity /No of animals tested; type: organism-based; parameters: dose 100 mg/kg; details: in vivo, ip
[3] = tested on: Mus musculus; assay: Anti convulsant activity administered intra peritoneally to mouse for subcutaneous metrazol test at 4 hr after the drug administered with dose of 30 mg/kg; 0/1= No of animals protected /No of animals tested; type: functional; details: route intraperitoneal
[4] = Anticonvulsant activity after oral administration of 100 mg/kg dose after 30 min in rats; ++ means 50% of the animals protected; type: organism-based; parameters: dose 100 mg/kg, route oral; details: rat, in vivo, 0.5 h
Outline: (§1)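 Oral dosing of rats at a single dose, compound dissolved or suspended in 0.5% methylcellulose. Protection in the MES or scMet test checked 15 min, 30 min, 1 h, 2 h and 4 h after dosing. Scored as 25/50/75/100% of animals protected (+ to ++++), – for none.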

[5] = Anti convulsant activity administered intra peritoneally to mouse for toxicity at 0.5 hr with dose of 30 mg/kg; 0/4= No of animals exhibiting toxicity /No of animals tested; type: organism-based; parameters: dose 30 mg/kg; details: in vivo, ip
[6] = tested on: Rattus norvegicus; assay: Anticonvulsant activity after oral administration of 100 mg/kg dose after 4 hr in rats; +means 25% of the animals protected; type: functional, organism-based; parameters: dose 100 mg/kg; outline: as §1
[7] = tested on: Rattus norvegicus; assay: Anticonvulsant activity after oral administration of 100 mg/kg dose after 1 hr in rats; + means 25% of the animals protected; type: functional, organism-based; parameters: dose 100 mg/kg; outline: as §1
[8] = Anti convulsant activity administered intra peritoneally to mouse for toxicity at 4 hr with dose of 30 mg/kg; 0/2= No of animals exhibiting toxicity /No of animals tested; type: organism-based; parameters: dose 30 mg/kg; details: in vivo, ip
[9] = tested on: Mus musculus; assay: Anti convulsant activity administered intra peritoneally to mouse for subcutaneous metrazol test at 4 hr with dose of 300 mg/kg; 0/1= No of animals protected /No of animals tested; type: functional
[10] = tested on: Mus musculus; assay: Anti convulsant activity administered intra peritoneally to mouse at maximal electroshock test at 0.5 h after the drug administered with dose of 30 mg/kg; 0/1= No of animals protected /No of animals tested; type: functional
[11] = tested on: Mus musculus; assay: Anti convulsant activity administered intra peritoneally to mouse for subcutaneous metrazol test at 0.5 hr with dose of 100 mg/kg; 0/1= No of animals protected /No of animals tested; type: functional
[12] = Anti convulsant activity administered intra peritoneally to mouse for toxicity at 4 hr with dose of 300 mg/kg; 0/2= No of animals exhibiting toxicity /No of animals tested; type: organism-based; parameters: dose 300 mg/kg; details: in vivo, ip
[13] = tested on: Rattus norvegicus; assay: Toxicity after oral administration of 100 mg/kg dose in rats; + means 25% of the […]; type: functional, organism-based; parameters: dose 100 mg/kg
Outline: (§2)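 Rats dosed orally with compound dissolved or suspended in 0.5% methylcellulose (0.04 mL per 10 g body weight). Anticonvulsant protection (MES or scMet) and toxicity scored at 15 min, 30 min, 1 h, 2 h and 4 h after dosing. Graded in steps of 25% of animals protected or showing toxicity.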

[14] = Anti convulsant activity administered intra peritoneally to mouse for toxicity at 0.5 hr with dose of 300 mg/kg; 4/4= No of animals exhibiting toxicity /No of animals tested; type: organism-based; parameters: dose 300 mg/kg; details: in vivo, ip
[15] = tested on: Mus musculus; assay: Anti convulsant activity administered intra peritoneally to mouse at maximal electroshock test at 4 hr after the drug administered with dose of 100 mg/kg; 0/3= No of animals protected /No of animals tested; type: functional
[16] = tested on: Mus musculus; assay: Anti convulsant activity administered intra peritoneally to mouse at maximal electroshock test at 4 hr after the drug administered with dose of 300 mg/kg; 0/1= No of animals protected /No of animals tested; type: functional
[17] = Toxicity after oral administration of 100 mg/kg dose in rats; + means 25% of the animals exhibit toxicity; type: organism-based; parameters: dose 100 mg/kg, route oral; details: rat, in vivo; outline: as §2
[18] = tested on: Mus musculus; assay: Anti convulsant activity administered intra peritoneally to mouse for subcutaneous metrazol test at 0.5 hr with dose of 30 mg/kg; 0/1= No of animals protected /No of animals tested; type: functional
[19] = tested on: Mus musculus; assay: Anti convulsant activity administered intra peritoneally to mouse for subcutaneous metrazol test at 4 hr after the drug administered with dose of 100 mg/kg; 0/1= No of animals protected /No of animals tested; type: functional
[20] = tested on: Mus musculus; assay: Anti convulsant activity administered intra peritoneally to mouse at maximal electroshock test at 0.5 hr after the drug administered with dose of 100 mg/kg; 0/3= No of animals protected /No of animals tested; type: functional
[21] = Anti convulsant activity administered intra peritoneally to mouse for toxicity at 0.5 hr with dose of 100 mg/kg; 7/8= No of animals exhibiting toxicity /No of animals tested; type: organism-based; parameters: dose 100 mg/kg; details: in vivo, ip
[22] = tested on: Mus musculus; assay: Anti convulsant activity administered intra peritoneally to mouse at maximal electroshock test at 4 hr after the drug administered with dose of 30 mg/kg; 0/1= No of animals protected /No of animals tested; type: functional
[23] = tested on: Mus musculus; assay: Anti convulsant activity administered intra peritoneally to mouse for subcutaneous metrazol test at 0.5 h with dose of 300 mg/kg; 0/1= No of animals protected /No of animals tested; type: functional
[24] = tested on: Mus musculus; assay: Anti convulsant activity administered intra peritoneally to mouse for toxicity at 4 hr with dose of 30 mg/kg; 1/3= No of animals exhibiting toxicity /No of animals tested; type: functional
[25] = Anti convulsant activity administered intra peritoneally to mouse for toxicity at 4 hr with dose of 300 mg/kg; 2/2= No of animals exhibiting toxicity /No of animals tested; type: organism-based; parameters: dose 300 mg/kg; details: in vivo, ip
[26] = tested on: Mus musculus; assay: Anti convulsant activity administered intra peritoneally to mouse at maximal electroshock test at 4 hr after the drug administered with dose of 300 mg/kg; 1/1= No of animals protected /No of animals tested; type: functional
[27] = Anti convulsant activity administered intra peritoneally to mouse for toxicity at 4 hr with dose of 100 mg/kg; 4/4= No of animals exhibiting toxicity /No of animals tested; type: organism-based; parameters: dose 100 mg/kg; details: in vivo, ip
[28] = tested on: Mus musculus; assay: Anti convulsant activity administered intra peritoneally to mouse at maximal electroshock test at 0.5 hr after the drug administered with dose of 300 mg/kg; 1/1= No of animals protected /No of animals tested; type: functional
[29] = Anti convulsant activity administered intra peritoneally to mouse for toxicity at 4 hr with dose of 300 mg/kg; 1/4= No of animals exhibiting toxicity /No of animals tested; type: organism-based; parameters: dose 300 mg/kg; details: in vivo, ip
[30] = Anti convulsant activity administered intra peritoneally to mouse for toxicity at 0.5 hr with dose of 100 mg/kg; 0/8= No of animals exhibiting toxicity /No of animals tested; type: organism-based; parameters: dose 100 mg/kg; details: in vivo, ip
[31] = tested on: Mus musculus; assay: Anti convulsant activity administered intra peritoneally to mouse for toxicity at 4 hr with dose of 30 mg/kg; 0/3= No of animals exhibiting toxicity /No of animals tested; type: functional
[32] = Anti convulsant activity administered intra peritoneally to mouse for toxicity at 0.5 hr with dose of 300 mg/kg; 2/4= No of animals exhibiting toxicity /No of animals tested; type: organism-based; parameters: dose 300 mg/kg; details: in vivo, ip
[33] = tested on: Rattus norvegicus; assay: Anticonvulsant activity after oral administration of 30 mg/kg dose after 4 hr in rats; + means 25% of the animals protected; type: functional, organism-based; parameters: dose 30 mg/kg; outline: as §1
[34] = tested on: Rattus norvegicus; assay: Anticonvulsant activity after oral administration of 30 mg/kg dose after 1 hr in rats; ++means 50% animals protected; type: functional, organism-based; parameters: dose 30 mg/kg; outline: as §1
[35] = tested on: Mus musculus; assay: Anti convulsant activity administered intra peritoneally to mouse for subcutaneous metrazol test at 0.5 hr with dose of 300 mg/kg; 1/1= No of animals protected /No of animals tested; type: functional
[36] = tested on: Mus musculus; assay: Quantitative Anticonvulsant activity administered intraperitoneally to mouse for protective index in maximal electro shock test;TD50/ED50; type: functional
Outline: (§3)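 Mice dosed intraperitoneally with compound dissolved or suspended in 0.5% methylcellulose (0.01 mL per gram body weight). […] Protective index calculated as TD50/ED50 for each seizure test.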

[37] = tested on: Rattus norvegicus; assay: Anticonvulsant activity after oral administration of 50 mg/kg dose after 30 min in rats; +++ means 75% of the animals protected; type: functional, organism-based; parameters: dose 50 mg/kg; outline: as §2
[38] = tested on: Mus musculus; assay: Quantitative Anticonvulsant activity administered intraperitoneally to mouse for protective index in subcutaneous metrazol test; type: functional; outline: as §3
[39] = tested on: Rattus norvegicus; assay: Quantitative Anticonvulsant activity administered orally to rat for toxicity; type: functional; details: po
Outline: (§4)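 Oral dosing in rats with compound dissolved or suspended in 0.5% methylcellulose (0.04 mL per 10 g body weight). […] Protective index taken as TD50/ED50 for each test.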

[40] = Anti convulsant activity administered intra peritoneally to mouse for toxicity at 4 hr with dose of 300 mg/kg; 1/2= No of animals exhibiting toxicity /No of animals tested; type: organism-based; parameters: dose 300 mg/kg; details: in vivo, ip
[41] = tested on: Rattus norvegicus; assay: Anticonvulsant activity after oral administration of 30 mg/kg dose after 30 min in rats; ++ means 50% animals protected; type: functional, organism-based; parameters: dose 30 mg/kg; outline: as §1
[42] = tested on: Rattus norvegicus; assay: Quantitative Anticonvulsant activity administered orally to rat for subcutaneous metrazol test; type: functional; outline: as §4
[43] = tested on: Rattus norvegicus; assay: Quantitative Anticonvulsant activity administered orally to rat for protective index in subcutaneous metrazol test; type: functional; outline: as §4
[44] = tested on: Mus musculus; assay: Anti convulsant activity administered intra peritoneally to mouse for subcutaneous metrazol test at 4 hr with dose of 300 mg/kg; 1/1= No of animals protected /No of animals tested; type: functional
[45] = tested on: Rattus norvegicus; assay: Anticonvulsant activity after oral administration of 50 mg/kg dose after 15 min in rats; ++++means 100% of the animals protected; type: functional, organism-based; parameters: dose 50 mg/kg; outline: as §1
[46] = Anti convulsant activity administered intra peritoneally to mouse for toxicity at 4 hr with dose of 100 mg/kg; 0/4= No of animals exhibiting toxicity /No of animals tested; type: organism-based; parameters: dose 100 mg/kg; details: in vivo, ip
[47] = Quantitative Anticonvulsant activity administered intraperitoneally to mouse for toxicity; details: in vivo, ip; outline: as §3
[48] = tested on: Rattus norvegicus; assay: Quantitative Anticonvulsant activity administered orally to rat for protective index in maximal electro shock test;TD50/ED50; type: functional; outline: as §4
[49] = tested on: Rattus norvegicus; assay: Quantitative Anticonvulsant activity administered orally to rat at maximal electro shock test; the interval in parenthesis stands for 95% confidence interval; type: functional; details: po; outline: as §4
[50] = tested on: Mus musculus; assay: Quantitative Anticonvulsant activity administered intraperitoneally to mouse for subcutaneous metrazol test; type: functional; outline: as §3
[51] = tested on: Mus musculus; assay: Anti convulsant activity administered intra peritoneally to mouse for toxicity at 4 hr with dose of 30 mg/kg; 2/3= No of animals exhibiting toxicity /No of animals tested; type: functional

Row | Compound | Toxicity [2] | Activity [3] | Toxicity [5] | Activity [7] | Toxicity [8] | Activity [9] | Activity [10] | Toxicity [14] | Activity [15] | Activity [16] | Activity [18] | Activity [19] | Toxicity [21] | Activity [22] | Activity [23] | Activity [28] | Toxicity [30] | also measured
1 | CCN(CCO)C(=O)C1C(C)(C)C1(C)C | 1 | 0 | 0 | 25% of the animals protected | 0 | 0 | 0 | 4 | 0 | 0 | 0 | 0 | 7 | 0 | 0 |  |  | Activity [1]: 0; Activity [4]: 25% of the animals protected; Activity [6]: 25% of the animals protected; Activity [11]: 0; Toxicity [12]: 0; Toxicity [13]: 25% of the animals exhibit toxicity; Toxicity [17]: 25% of the animals exhibit toxicity; Activity [20]: 0
2 | CC1(C)C(C(=O)N=C(N)N)C1(C)C |  | 0 | 0 |  | 0 |  | 0 | 4 | 0 |  | 0 |  | 7 | 0 |  | 1 |  | Activity [24]: 1; Toxicity [25]: 2; Activity [26]: 1; Toxicity [27]: 4
3 | CC1(C)C(C(=O)NN)C1(C)C | 1 | 0 | 0 |  | 0 | 0 | 0 |  | 0 |  | 0 | 0 |  | 0 | 0 | 1 | 0 | Toxicity [29]: 1; Activity [31]: 0; Toxicity [32]: 2; Activity [33]: 25% of the animals protected
4 | CONC(=O)C1C(C)(C)C1(C)C |  | 0 | 0 | 25% of the animals protected | 0 |  | 0 | 4 | 0 | 0 | 0 | 0 |  | 0 |  | 1 | 0 | Activity [34]: 25% of the animals protected; Activity [35]: 1; Ratio [36]: 1.4 mg/kg; Activity [37]: 25% of the animals protected; Anticonvulsant [38]: 2.2; ED50 [39]: 333 mg/kg; Toxicity [40]: 1; Activity [41]: 25% of the animals protected; ED50 [42]: 35 mg/kg; Activity [43]: 9.5; Activity [44]: 1; Anticonvulsant Activity [45]: 100% of the animals protected; Toxicity [46]: 0; TD50 [47]: 116 mg/kg; Ratio [48]: 3.1; ED50 [49]: 108 mg/kg; ED50 [50]: 74 mg/kg; Activity [51]: 2
